Laboratory results as given in ChEMBL document CHEMBL3297645, “Discovery of TD-4306, a long-acting β2-agonist for the treatment of asthma and COPD” (Bioorg Med Chem Lett, 2014).
The source made the active and inactive calls. The rule behind the calls is not given here.

Legend:
[1] = molecular target: Beta-3 adrenergic receptor (Homo sapiens, UniProt P13945); assay: Agonist activity at human beta3 adrenergic receptor expressed in cells by cAMP accumulation assay; assay type: functional, cell-based
In short: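 cAMP accumulation read-out in a recombinant cell line heterologously expressing the human β3-adrenoceptor.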

[2] = molecular target: T1, Beta-2 adrenergic receptor (Homo sapiens, UniProt P07550); assay: Displacement of [3H]dihydroalprenolol from human beta2 adrenergic receptor expressing cell membrane by competition binding assay
[3] = molecular target: T1, Beta-2 adrenergic receptor; assay: Agonist activity at human beta2 adrenergic receptor expressed in cells by cAMP accumulation assay; assay type: functional, cell-based
[4] = molecular target: T1, Beta-2 adrenergic receptor; assay: Agonist activity at human beta2 adrenergic receptor in human BEAS-2B cells by cAMP accumulation assay; assay type: functional, cell-based
Homo sapiens [5] = species: Homo sapiens; assay: Selectivity ratio of Ki for human beta1 adrenergic receptor to Ki for human beta2 adrenergic receptor
In short: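 Competition binding used [3H]dihydroalprenolol as tracer on plasma membranes from cells expressing recombinant human β1- or β2-adrenoceptors. Selectivity is the ratio β1 Ki/β2 Ki.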

[6] = molecular target: Beta-1 adrenergic receptor (Homo sapiens, UniProt P08588); assay: Agonist activity at human beta1 adrenergic receptor expressed in cells by cAMP accumulation assay; assay type: functional, cell-based
[7] = Dissociation constant, pKa of the compound; assay type: physicochemical
Cavia porcellus [8] = assay: Bronchoprotection activity against acetylcholine-induced guinea pig bronchoconstriction model at 1 to 100 ug/ml administered as nebulized dosing measured after 72 hrs; assay type: functional, organism-based
In short: (§1)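 Guinea pigs received the compound by nebulizer, and testing took place 72 h after treatment. Pulmonary resistance was measured by head-out plethysmograph in anesthetized, spontaneously breathing animals. Bronchoconstriction was induced by increasing intravenous acetylcholine doses. The ACh dose doubling baseline resistance (PD2) was calculated.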

Cavia porcellus [9] = assay: Bronchoprotection activity against acetylcholine-induced guinea pig bronchoconstriction model at >= 30 ug/ml administered as nebulized dosing measured after 72 hrs; assay type: functional, organism-based; in short: as §1
[10] = Oral bioavailability in dog; assay type: ADME, organism-based, Canis lupus familiaris; conditions: in vivo
hERG (KCNH2) = hERG (KCNH2) (Homo sapiens, UniProt Q12809); assay: Inhibition of human ERG at 40 nM
[11] = Oral bioavailability in rat; assay type: ADME, organism-based; conditions: in vivo
Homo sapiens [12] = species: Homo sapiens; assay: Inhibition of muscarinic receptor (unknown origin) at 1 uM
[13] = Clearance in rat; assay type: ADME, organism-based; conditions: in vivo
[14] = molecular target: T2, Muscarinic acetylcholine receptor M2 (Homo sapiens, UniProt P08172); assay: Inhibition of muscarinic acetylcholine receptor M2 (unknown origin)
T2 sequence (P08172 whole entry): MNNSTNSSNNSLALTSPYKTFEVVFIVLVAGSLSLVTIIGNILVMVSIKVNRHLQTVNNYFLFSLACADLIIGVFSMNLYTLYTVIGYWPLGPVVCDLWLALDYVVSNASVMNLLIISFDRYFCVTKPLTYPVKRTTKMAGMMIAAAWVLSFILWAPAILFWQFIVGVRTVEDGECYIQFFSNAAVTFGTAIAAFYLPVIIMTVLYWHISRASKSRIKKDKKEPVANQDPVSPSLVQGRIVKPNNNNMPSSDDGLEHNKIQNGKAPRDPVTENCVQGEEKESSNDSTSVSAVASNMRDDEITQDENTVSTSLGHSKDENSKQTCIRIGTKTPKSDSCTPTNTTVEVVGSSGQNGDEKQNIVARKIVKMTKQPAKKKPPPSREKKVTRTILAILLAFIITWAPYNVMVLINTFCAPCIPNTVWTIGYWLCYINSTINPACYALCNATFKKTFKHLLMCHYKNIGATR

Cavia porcellus [15] = assay: Bronchoprotection activity against acetylcholine-induced guinea pig bronchoconstriction model administered as nebulized dosing measured after 72 hrs; assay type: functional, organism-based; in short: as §1
[16] = Clearance in dog; assay type: ADME, organism-based, Canis lupus familiaris; conditions: in vivo

T1 sequence (P07550 whole entry): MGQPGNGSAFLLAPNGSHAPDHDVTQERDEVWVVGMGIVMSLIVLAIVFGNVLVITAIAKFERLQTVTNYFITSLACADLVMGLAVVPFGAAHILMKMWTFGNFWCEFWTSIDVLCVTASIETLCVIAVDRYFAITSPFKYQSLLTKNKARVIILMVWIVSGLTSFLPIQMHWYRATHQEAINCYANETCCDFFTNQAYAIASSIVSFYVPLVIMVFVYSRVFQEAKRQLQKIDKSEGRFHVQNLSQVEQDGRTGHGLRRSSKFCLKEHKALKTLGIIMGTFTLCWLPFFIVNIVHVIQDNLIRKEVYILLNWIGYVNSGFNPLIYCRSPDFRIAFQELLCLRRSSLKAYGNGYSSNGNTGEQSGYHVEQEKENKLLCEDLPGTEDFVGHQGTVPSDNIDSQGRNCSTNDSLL
Sequence of Beta-1 adrenergic receptor (P08588 whole entry): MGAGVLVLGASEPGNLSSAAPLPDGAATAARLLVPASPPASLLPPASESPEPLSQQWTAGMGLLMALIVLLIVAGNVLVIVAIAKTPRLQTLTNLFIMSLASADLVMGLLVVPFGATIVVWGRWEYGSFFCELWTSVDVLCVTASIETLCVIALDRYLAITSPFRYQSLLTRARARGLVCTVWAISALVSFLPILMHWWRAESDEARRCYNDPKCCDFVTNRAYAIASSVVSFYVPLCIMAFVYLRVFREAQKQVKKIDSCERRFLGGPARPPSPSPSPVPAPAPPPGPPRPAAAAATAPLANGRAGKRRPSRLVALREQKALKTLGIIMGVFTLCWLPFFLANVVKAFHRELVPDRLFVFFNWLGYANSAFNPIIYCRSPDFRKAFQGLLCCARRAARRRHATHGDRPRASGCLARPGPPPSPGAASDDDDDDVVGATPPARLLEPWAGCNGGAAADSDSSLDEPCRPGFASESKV
Sequence of Beta-3 adrenergic receptor (P13945 whole entry): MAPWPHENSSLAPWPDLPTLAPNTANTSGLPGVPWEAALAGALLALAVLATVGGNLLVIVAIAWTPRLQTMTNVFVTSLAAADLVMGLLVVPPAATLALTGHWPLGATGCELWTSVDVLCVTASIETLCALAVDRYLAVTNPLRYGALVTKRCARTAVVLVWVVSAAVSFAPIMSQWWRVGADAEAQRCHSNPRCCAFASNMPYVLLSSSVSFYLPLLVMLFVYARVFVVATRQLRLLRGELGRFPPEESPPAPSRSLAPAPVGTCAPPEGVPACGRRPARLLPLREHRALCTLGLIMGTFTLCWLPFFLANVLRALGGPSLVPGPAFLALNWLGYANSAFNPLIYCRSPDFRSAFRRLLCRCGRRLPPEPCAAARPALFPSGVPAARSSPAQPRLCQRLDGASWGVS
Sequence of hERG (KCNH2) (Q12809 whole entry): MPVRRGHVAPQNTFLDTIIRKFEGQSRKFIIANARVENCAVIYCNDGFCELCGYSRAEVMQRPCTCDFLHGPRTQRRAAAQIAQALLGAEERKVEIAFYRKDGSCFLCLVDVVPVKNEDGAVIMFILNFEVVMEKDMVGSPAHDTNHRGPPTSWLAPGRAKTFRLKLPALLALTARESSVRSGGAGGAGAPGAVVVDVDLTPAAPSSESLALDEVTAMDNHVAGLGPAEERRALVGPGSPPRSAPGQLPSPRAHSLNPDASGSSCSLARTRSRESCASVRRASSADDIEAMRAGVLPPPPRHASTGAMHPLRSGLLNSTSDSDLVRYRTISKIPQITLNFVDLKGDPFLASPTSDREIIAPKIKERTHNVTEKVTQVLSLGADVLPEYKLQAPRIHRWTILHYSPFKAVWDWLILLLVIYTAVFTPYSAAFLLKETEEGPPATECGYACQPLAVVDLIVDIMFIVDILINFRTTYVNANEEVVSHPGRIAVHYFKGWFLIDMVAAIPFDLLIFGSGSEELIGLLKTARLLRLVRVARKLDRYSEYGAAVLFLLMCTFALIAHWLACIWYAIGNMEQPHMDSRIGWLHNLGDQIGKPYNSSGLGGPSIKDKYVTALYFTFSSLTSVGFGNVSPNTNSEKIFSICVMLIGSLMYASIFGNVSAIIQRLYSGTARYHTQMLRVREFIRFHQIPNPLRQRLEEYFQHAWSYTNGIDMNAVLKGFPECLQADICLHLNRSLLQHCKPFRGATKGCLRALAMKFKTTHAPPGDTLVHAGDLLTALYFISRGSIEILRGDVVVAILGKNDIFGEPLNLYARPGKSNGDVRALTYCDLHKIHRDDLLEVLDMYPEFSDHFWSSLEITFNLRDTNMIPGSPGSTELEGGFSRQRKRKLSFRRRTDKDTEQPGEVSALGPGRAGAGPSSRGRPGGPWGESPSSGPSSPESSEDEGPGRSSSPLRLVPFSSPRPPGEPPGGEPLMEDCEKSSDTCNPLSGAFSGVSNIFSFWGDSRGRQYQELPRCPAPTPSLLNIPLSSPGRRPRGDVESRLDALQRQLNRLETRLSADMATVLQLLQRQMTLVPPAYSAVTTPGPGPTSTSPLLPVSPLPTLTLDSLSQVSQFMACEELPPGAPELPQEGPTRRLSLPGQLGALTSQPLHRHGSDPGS

SMILES	EC50 [1] [nM]	Ki [2] [nM]	EC50 [3] [nM]	EC50 [4] [nM]	Ratio Ki (Homo sapiens [5])	EC50 [6] [nM]	pKa [7]	Activity (Cavia porcellus [8])	Activity (Cavia porcellus [9])	bioavailability [10] [%]	inhibition at 0.04 µM (hERG (KCNH2)) [%]	bioavailability [11] [%]	inhibition (Homo sapiens [12])	clearance [13] [mL/min/kg]	Ki [14] [nM]	Activity (Cavia porcellus [15])	clearance [16] [mL/min/kg]
O=c1ccc2c([C@@H](O)CNCCc3ccc(Nc4ccc(OCCN5CCNCC5)cc4)cc3)ccc(O)c2[nH]1	39.8	10	0.126	1.58	116	10	9.1	–	–	–	–	–	–	–	–	–	–
NCCCCOc1ccc(Nc2ccc(CCNC[C@H](O)c3ccc(O)c4[nH]c(=O)ccc34)cc2)cc1	39.8	5.01	0.126	0.631	85	7.94	–	–	–	–	–	–	–	–	–	–	–
COc1ccc(Nc2ccc(CCNC[C@H](O)c3ccc(O)c4[nH]c(=O)ccc34)cc2)cc1-c1cccc(CN)c1	25.1	1.58	0.0794	0.316	146	3.98	–	Active	–	–	–	–	–	–	–	–	–
CC(C)(N)COc1ccc(Nc2ccc(CCNC[C@H](O)c3ccc(O)c(NC=O)c3)cc2)cc1	39.8	25.1	0.251	3.16	94	6.31	–	–	–	–	–	–	–	–	–	–	–
NCCCOc1ccc(Nc2ccc(CCNC[C@H](O)c3ccc(O)c4[nH]c(=O)ccc34)cc2)cc1	39.8	5.01	0.158	0.631	95	7.94	–	–	–	–	–	–	–	–	–	–	–
CC(C)(N)COc1ccc(Nc2ccc(CCNC[C@H](O)c3ccc(O)c4[nH]c(=O)ccc34)cc2)cc1	63.1	6.31	0.0794	1	64	6.31	–	–	Active	5	7	1	Active	6.67	631	Dose-dependent effect	40
O=c1ccc2c([C@@H](O)CNCCc3ccc(Nc4ccc(OCCN5CCOCC5)cc4)cc3)ccc(O)c2[nH]1	50.1	20	0.316	3.16	41	12.6	–	–	–	–	–	–	–	–	–	–	–
COc1ccc(Nc2ccc(CCNC[C@H](O)c3ccc(O)c4[nH]c(=O)ccc34)cc2)cc1-c1ccccc1	–	6.31	–	–	115	–	–	Active	–	–	–	–	–	–	–	–	–
COc1ccc(Nc2ccc(CCNC[C@H](O)c3ccc(O)c4[nH]c(=O)ccc34)cc2)cc1-c1ccccc1CN	6.31	3.16	0.126	0.794	20	2.51	–	–	–	–	–	–	–	–	–	–	–
NCCOCCOc1ccc(Nc2ccc(CCNC[C@H](O)c3ccc(O)c4[nH]c(=O)ccc34)cc2)cc1	39.8	6.31	0.158	0.631	95	7.94	–	–	–	–	–	–	–	–	–	–	–
CC(C)(C)OC(=O)NCCOc1ccc(Nc2ccc(CCNC[C@H](O)c3ccc(O)c4[nH]c(=O)ccc34)cc2)cc1	12.6	20	0.501	2.51	26	12.6	–	–	–	–	–	–	–	–	–	–	–
CS(=O)(=O)N1CCN(CCOc2ccc(Nc3ccc(CCNC[C@H](O)c4ccc(O)c5[nH]c(=O)ccc45)cc3)cc2)CC1	31.6	31.6	0.631	6.31	30	7.94	–	–	–	–	–	–	–	–	–	–	–
COc1ccc(Nc2ccc(CCNC[C@H](O)c3ccc(O)c4[nH]c(=O)ccc34)cc2)cc1-c1ccc(CN)cc1	10	1.26	0.1	0.501	101	2.51	–	Active	–	–	–	–	–	–	–	–	–
CC(C)(N)COc1ccc(Nc2ccc(CCNC[C@H](O)c3ccc(O)c4[nH]c(=O)ccc34)cc2)cc1-c1ccccc1	7.94	1	0.0631	0.631	140	1.58	–	–	–	–	–	–	–	–	–	–	–
NCCOc1ccc(Nc2ccc(CCNC[C@H](O)c3ccc(O)c4[nH]c(=O)ccc34)cc2)cc1	39.8	6.31	0.1	0.501	64	7.94	–	–	–	–	–	–	–	–	–	–	–
CCOc1ccc(Nc2ccc(CCNC[C@H](O)c3ccc(O)c4[nH]c(=O)ccc34)cc2)cc1	–	12.6	0.251	2	72	–	–	–	–	–	–	–	–	–	–	inactive	–
O=C(NCCOc1ccc(Nc2ccc(CCNC[C@H](O)c3ccc(O)c4[nH]c(=O)ccc34)cc2)cc1)c1ccccc1	12.6	10	0.501	1.58	13	2	–	–	–	–	–	–	–	–	–	–	–
O=CNc1cc([C@@H](O)CNCCc2ccc(NC[C@H](O)c3ccccc3)cc2)ccc1O [MILVETEROL]	39.8	–	–	–	2910	–	–	–	–	–	–	–	–	–	–	–	–
